# Data reported in publication PMC9275543 (Chromatographia, 2022).
# Like-named read-outs stand apart in the source and are kept apart here.
# Assays:
# ACE2 [1] = target: T1, ACE2 (Homo sapiens, UniProt Q9BYF1); settings: cell chromatography; cited from earlier work
# [2] = target: angiotensin-converting enzyme 2 (ACE2) (Homo sapiens, UniProt Q9BYF1); assay: Frontal analysis on the ACE2 affinity capillary column; type: binding; settings: 5 μM; 25 μm i.d., 40 mm; 30 nL/min; 25 °C
# [3] = target: SARS-CoV-2-Main protease (Main pro) (Severe acute respiratory syndrome coronavirus 2, UniProt P0DTD1); assay: Normalized breakthrough curves on the Main pro affinity capillary column; type: binding
# Outline: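 Recombinant biotinylated Main pro was loaded at 10 μM and 30 nL/min onto a neutravidin poly(GMA-co-EDMA) monolith capillary, immobilising about 1.60 pmol (n = 6). Free test compound and its PEG-dispersed oxidised MWCNT nanovector (5 μM) were flushed in 50 mM PBS pH 7.4. Reference columns were neutravidin-only and ACE2. UV was read at 238 nm. Breakthrough was normalised as outlet/inlet absorbance versus tp/t0, with t0 from DMSO.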
# ACE2 [4] = target: T1, ACE2; assay: Competition experiment with SARS-CoV-2 RBD on the ACE2 affinity column; type: binding; settings: from competition with SARS-CoV-2 RBD
# [5] = Breakthrough on neutravidin control column; type: binding; settings: 5 μM; 25 μm i.d.; 30 nL/min; 25 °C; no ACE2 or Main pro
# Outline: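 Frontal analysis: free test compound or its PEG-dispersed oxidized multiwall carbon nanotube nanovector, each at 5 μM in 50 mM PBS pH 7.4, flushed successively through a neutravidin poly(GMA-co-EDMA) monolith capillary (40 mm, 25 μm i.d.) with no grafted receptor. Run at 30 nL min−1 and 25 °C with UV detection at 238 nm. Saturation plateau time tp is normalized to DMSO-derived dead time t0.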
# ACE2 [6] = target: T1, ACE2; settings: surface plasmon resonance; cited from earlier work
# T1 sequence (Q9BYF1 18-805): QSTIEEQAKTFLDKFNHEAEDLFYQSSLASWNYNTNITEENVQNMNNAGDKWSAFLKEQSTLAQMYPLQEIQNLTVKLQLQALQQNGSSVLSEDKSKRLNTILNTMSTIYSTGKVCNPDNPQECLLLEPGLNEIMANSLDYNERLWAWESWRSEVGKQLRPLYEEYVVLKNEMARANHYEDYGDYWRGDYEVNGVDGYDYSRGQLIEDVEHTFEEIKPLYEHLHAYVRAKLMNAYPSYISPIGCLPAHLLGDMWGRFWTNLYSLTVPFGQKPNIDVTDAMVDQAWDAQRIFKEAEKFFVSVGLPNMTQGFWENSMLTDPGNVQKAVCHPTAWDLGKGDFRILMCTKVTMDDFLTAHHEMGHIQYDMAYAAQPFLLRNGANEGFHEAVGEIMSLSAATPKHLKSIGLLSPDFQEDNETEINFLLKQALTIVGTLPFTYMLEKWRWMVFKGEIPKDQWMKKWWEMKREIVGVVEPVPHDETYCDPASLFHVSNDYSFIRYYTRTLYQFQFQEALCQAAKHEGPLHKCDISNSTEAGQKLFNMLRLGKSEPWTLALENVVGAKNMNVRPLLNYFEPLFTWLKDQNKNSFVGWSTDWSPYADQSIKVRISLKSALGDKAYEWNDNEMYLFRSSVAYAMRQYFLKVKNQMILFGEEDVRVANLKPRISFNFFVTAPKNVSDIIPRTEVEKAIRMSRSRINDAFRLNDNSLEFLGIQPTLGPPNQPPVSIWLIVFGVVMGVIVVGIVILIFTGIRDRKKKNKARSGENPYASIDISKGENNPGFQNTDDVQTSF
# angiotensin-converting enzyme 2 (ACE2), sequence (Q9BYF1 18-805): as above
Structure (SMILES),Kd (ACE2 [1]),normalized breakthrough time on the ACE2 column [2],Kd [3],"normalized breakthrough time on the Main pro column ([3]; 5 μM, 25 μm i.d., 40 mm, 30 nL/min, 25 °C)",binding site on ACE2 (ACE2 [4]),normalized breakthrough time t/t0 on neutravidin control column [5],Kd (ACE2 [6])
"CCN(CC)CCCC(C)Nc1ccnc2cc(Cl)ccc12 (stereo not shown) [Chloroquine, chloroquine]",1300 nM,–,–,–,–,–,–
C[C@@H]1C[C@H]2[C@@H]3CCC4=CC(=O)C=C[C@]4(C)[C@@]3(F)[C@@H](O)C[C@]2(C)[C@@]1(O)C(=O)CO [Dexamethasone],–,above 1,> 5 µM,above 1,bound on the orthosteric site of ACE2 with specific interaction,~1,9 µM
